# High-throughput results (PubChem)
# MC4R barr agon = agonists of human melanocortin 4 receptor (MC4R) beta-arrestin. U2OS MC4R beta-arrestin complementation, luminescence; percent of melanotan II response, DMSO zero. activation, % at 8.9 µM. 360,000 tested, 0.98% active. AID 540308;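 active = activation above a per-plate cutoff, the mean activation of sample wells on that plate plus 3 SD, cut at about 8% in these data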
# Target sequence (P32245 whole entry, looked up): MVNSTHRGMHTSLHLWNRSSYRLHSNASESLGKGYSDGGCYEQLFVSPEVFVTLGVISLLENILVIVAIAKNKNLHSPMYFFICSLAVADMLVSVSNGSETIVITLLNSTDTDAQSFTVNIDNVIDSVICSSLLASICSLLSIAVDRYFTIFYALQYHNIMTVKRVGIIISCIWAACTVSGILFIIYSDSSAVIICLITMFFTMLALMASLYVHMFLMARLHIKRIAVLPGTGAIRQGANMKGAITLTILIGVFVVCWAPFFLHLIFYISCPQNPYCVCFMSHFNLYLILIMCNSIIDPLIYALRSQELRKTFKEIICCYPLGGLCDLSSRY
# MC4R antag cAMP = antagonists of human melanocortin 4 receptor (MC4R); inhibition, % at 6.5 µM; 360,000 tested, 0.48% active; MC4R-expressing cells, MTII-stimulated cAMP, LANCE TR-FRET;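 active = inhibition above its plate's cutoff, the mean of tested wells on that plate plus 3 SD, cut at about 29% in these data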
#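 material = U2OS cells stably expressing human melanocortin 4 receptor (MC4R) | also added = Melanotan II challenge | dosing = single nominal compound dose of 6.5 µM | detection = TR-FRET with Eu-cAMP and labeled anti-cAMP, 671 nm | replication = singlicate | timing = compound 30 min, challenge 1 h, detection 1 h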
# NLRP3 yeast inh = inhibitors of NALP3 inflammasome in yeast; Yeast reconstituted NLRP3/ASC/caspase-1, beta-gal luminescence, 24 h; inhibition, % at 10 µM; 330,000 tested, 0.39% active;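 active = inhibition of 50% or more; inactive = inhibition below 50%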
# NALP1 inh = blocks the NALP1 inflammasome reconstituted in yeast; 280,000 tested, 0.61% active; S. cerevisiae NALP1/ASC/caspase-1 growth, X-gal OD620, 72 h; AID 2071; inhibition, % at 10 µM; in the data active = inhibition mostly above about 24%, no sharp cut-off; inactive = mostly below about 32%
# TbMetRS inhib = blocks T. brucei methionyl-tRNA synthetase activity; purified T. brucei MetRS, ATP depletion, Kinase-Glo luminescence; 360,000 tested, 0.4% active; inhibition, % at 11.9 µM;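 active = inhibition above a per-plate cutoff of the control wells' mean inhibition plus 3 SD, cut at about 5.5% in these data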
#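 technique = Kinase-Glo luminescence, ATP depletion format | system = purified MetRS (methionyl-tRNA synthetase) enzyme from Trypanosoma brucei | timing = 15 min preincubation, 2 h reaction, all 25 °C | evaluation = percent inhibition versus plate control medians | dosing = single dose, 11.9 µM final nominal, 0.9% final DMSO | also added = substrates ATP, L-methionine and bulk Escherichia coli tRNA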
# Bfl-1 A1 inh = inhibitors of the anti-apoptotic protein A1, read as caspase activation; MEF A1-2A-BIM cells, Caspase-Glo 3/7 luminescence, 3 h; percent of clofoctol response, vehicle zero; caspase activation, % (test concentration not listed); 330,000 tested, 0.066% active; AID 2462;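 active = over half of replicate activation scores above 10%, or exactly half above 10 with the replicate mean above 10; inconclusive = replicate mean below 10 yet half the replicates above 10; inactive = over half of replicates below 10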
# NALP3 yeast conf = confirmation of NALP3 inhibitors in yeast. shares compounds with NLRP3 yeast inh. AID 435006. 1,300 tested, 81% active. yeast expressing human NALP3, luminescence. inhibition, % at 10 µM; in the data active = inhibition above about 48%
# Casp1-ASC yeast = caspase-1-ASC yeast counter-screen hit. yeast expressing Caspase-1-ASC, luminescence counter screen. shares compounds with NLRP3 yeast inh. 1,000 tested, 66% active. inhibition, % at 10 µM
# NALP3 retest = yeast NALP3 inhibition, confirmed on retest; yeast expressing human NALP3, luminescence read-out; 1,000 tested, 53% active; inhibition, % at 10 µM; shares compounds with NLRP3 yeast inh
# Hits are given with their value; i = inactive; ? = inconclusive; nt = not tested or not shown; + = active, no number; ! = not active in a repeat. A selection: hits, their analogues and other compounds. The true share with any hit is near 2.5%. Rule as the data show it, unless noted: active = inhibition above about 50%; inactive = the rest.
SMILES,MC4R barr agon,MC4R antag cAMP,NLRP3 yeast inh,NALP1 inh,TbMetRS inhib,Bfl-1 A1 inh,NALP3 yeast conf,Casp1-ASC yeast,NALP3 retest
CCOC(=O)C1=C(COCCN)NC(C)=C(C(=O)OC)C1c1ccccc1Cl (centres undefined),i,i,53!,nt,i,?,59,i,i
CCCCCCCCC(=O)N1CCN(c2cc3c(cc2F)c(=O)c(C(=O)O)cn3CC)CC1,i,i,57.4,i,i,i,51.7,i,i
O=C(Nc1cccc(Cl)c1)c1ccc2ncsc2c1,i,i,67.5,i,i,i,85.8,80.8,76.3
Cc1cc(C)c(N=Cc2c(O)c3ccccc3oc2=O)c(C)c1,i,i,i,i,i,i,nt,nt,nt
CN1CCN(CCc2cn3ncc(C#N)c3nc2-c2ccc(F)cc2)CC1,i,i,i,i,i,i,nt,nt,nt
COc1ccc(C(=O)O)cc1S(=O)(=O)NCc1ccncc1,i,i,i,nt,i,i,nt,nt,nt
Cc1ccccc1-c1cc2c(nn1)-c1ccccc1C2=O,i,i,60.6,i,i,i,55.0,i,i
Nc1nc2ccccc2cc1-c1cccs1,i,i,51,i,i,i,69,59,63
CSc1nc2ccc(S(=O)(=O)N3CCCC3)cc2s1,i,i,84.6,i,i,i,86.1,86.2,80.4
CC(C)COC(=O)N1CCCCC1c1cc(C(=O)NCc2ccccc2)no1 (centres undefined),i,i,nt,nt,i,nt,nt,nt,nt
Oc1c(/C=N/c2ccccn2)sc2ccccc12,i,i,65,i,i,i,76,i,70
O=C1CN(C(=S)NC(=O)c2ccccc2[N+](=O)[O-])CCN1,i,i,i,i,i,i,nt,nt,nt
CCc1cccc(NC(=S)N2CCC(c3ccccc3)C2)c1 (centres undefined),i,i,51.6,i,i,i,56.0,61.8,i
CCOC(=O)c1ccc(NC(=O)CSc2n[nH]c(-c3ccncc3)n2)cc1,i,i,i,i,i,i,nt,nt,nt
Cc1ccc(-n2nnnc2SCC(=O)N2CCc3ccccc3C2)cc1,i,i,70.4,i,i,nt,75.5,76.7,73.7
CCCCN1C(=O)C(=O)N(CC(=O)c2cc(C)n(C3CC3)c2C)C1=O,i,i,i,nt,i,i,nt,nt,nt
Cc1ccc(C(=O)c2coc3ccc(O)c(Cl)c23)cc1,i,i,i,i,i,i,nt,nt,nt
COc1cc(C2/C(=C(\O)c3cc(C)ccc3C)C(=O)C(=O)N2CCN(C)C)ccc1O (centres undefined),i,i,i,i,i,i,nt,nt,nt
COc1ccc(N2CCN(c3ccc(NC(=O)C4CCCCC4)cc3C#N)CC2)cc1,i,i,i,i,i,i,nt,nt,nt
C[C@]12C=C[C@H](O)CC1=CCC1C2CC[C@@]2(C)C1CCC21OCCO1 (some centres undefined),i,i,57,nt,i,i,71,nt,nt
Fc1cccc(/C=N/Nc2nncc3ccccc23)c1,i,i,57,i,i,i,63,i,i
O=[N+]([O-])c1ccccc1Nc1nc(-c2cccnc2)cs1,i,i,i,i,i,i,nt,nt,nt
CCN1CCN(CCCNC(=O)c2ccc(/C=C3/Sc4ccccc4N(Cc4ccccc4F)C3=O)cc2)CC1,i,i,i,i,i,i,nt,nt,nt
O=C(Nc1ccccc1-c1nnc(SCc2ccc(Cl)cc2)o1)c1ccccc1,i,i,i,i,i,nt,nt,nt,nt
Cc1ccc(-c2cc3c(nn2)-c2ccccc2C3=O)cc1,i,i,i,nt,i,i,nt,nt,nt
SMILES,MC4R barr agon,MC4R antag cAMP,NLRP3 yeast inh,NALP1 inh,TbMetRS inhib,Bfl-1 A1 inh,NALP3 yeast conf,Casp1-ASC yeast,NALP3 retest
CCNC(=O)C1(C)CCN(C(=O)c2ccc3snnc3c2)C1 (centres undefined),i,i,nt,nt,i,nt,nt,nt,nt
COc1ccc(-c2sc3ccccc3c2-c2ccc(OCCN3CCCCC3)cc2)cc1,i,i,i,nt,i,i,nt,nt,nt
COC(=O)C12CCC3(SCCS3)C(C(=O)OC)(CCC13SCCS3)C2,i,i,58,i,i,i,i,nt,nt
COc1ccc(CNC(=O)C2COc3ccccc3O2)c(OC)c1 (centres undefined),i,i,52.6,i,i,i,65.5,i,i
COc1ccc(NC(=O)NNC(=O)COc2ccc3ccccc3c2)cc1OC,i,i,i,i,i,i,nt,nt,nt
CC(=O)Nc1ncc(Cc2cccc(Cl)c2Cl)s1,i,i,i,i,i,i,nt,nt,nt
COc1ccc(C(=O)c2cc([N+](=O)[O-])ccc2N2CCCC2)cc1,i,i,56.2,i,i,i,i,nt,nt
Nc1nc(-c2ccccc2)c(-c2ccccc2)s1,i,i,i,i,i,i,nt,nt,nt
COc1cccc(CN2CCN(Cc3cc4ccccc4[nH]3)CC2CCO)c1 (centres undefined),i,i,i,nt,i,?,nt,nt,nt
O=C(Nc1cccc(S(=O)(=O)N2CCOCC2)c1)c1ccc2ccccc2n1,i,i,i,nt,i,i,i,nt,nt
COc1ccc2occ(C(=O)c3ccc(N)cc3)c2c1,i,i,56.5,i,i,i,68.5,i,i
CCCOc1ccc(C(=O)NNC(=S)NC(=O)c2cccs2)cc1,i,i,55.5,i,i,i,76.8,i,54.7
Clc1ccccc1OCCn1cnc2ccccc21,i,i,76,30,i,nt,84,79,63
c1nc(C2CCCCC2)cc2cc3c(cc12)OCO3,i,i,51.0,nt,i,i,53.8,nt,nt
COc1ccc(-c2nc3ccccc3s2)cc1NC(C)=O,i,i,51.3,i,i,i,i,i,i
CCN(CC)c1ccc(NC(=O)CSC(=O)c2ccccc2)cc1,i,i,55.8,nt,i,i,54.2,56.5,i
Cc1ccccc1NC(=O)c1nn(C)c2c1CS(=O)(=O)c1ccccc1-2,i,i,i,i,i,i,nt,nt,nt
CC(C)CCOc1cccc(OCC(=O)Nc2ccncc2)c1,i,i,66,i,i,i,78,86,60
Clc1ccc(SCc2cc(N3CCOCC3)nc(-c3ccccn3)n2)cc1,i,i,51,i,i,i,57,55,54
CC(=O)N(/N=C1\Sc2ccccc2C1=O)c1ccccc1C,i,i,53.9,i,i,i,48.0,i,i
CC(C(=O)Nc1ccccc1)c1ccc(-c2ccccc2)c(F)c1 (centres undefined),i,i,i,i,i,i,nt,nt,nt
O=C(Nc1ccc([N+](=O)[O-])cc1)Nc1ccc(Cl)cc1F,i,i,76.5,i,i,i,48.8,i,i
CN1N=C(N)c2cn(C3OC(COP(=O)(O)O)C(O)C3O)c3ncnc1c23 (centres undefined),i,i,nt,nt,i,nt,nt,nt,nt
COc1ccc(Cl)cc1N(CC(=O)Nc1ccccc1C(=O)N1CCOCC1)S(C)(=O)=O,i,i,i,i,i,i,nt,nt,nt
